{"source": "ChEMBL document CHEMBL4038340", "about": "“Development of Novel Peptide-Based Michael Acceptors Targeting Rhodesain and Falcipain-2 for the Treatment of Neglected Tropical Diseases (NTDs)” (J Med Chem, 2017)", "key": {"[1]": {"system": "Trypanosoma brucei brucei", "assay": "Antiparasitic activity against bloodstream form of Trypanosoma brucei brucei 449 after 24 hrs by ATPlite assay", "format": "functional", "conditions": "Trypanosoma brucei, 449, 24 h"}, "[2]": {"system": "Trypanosoma brucei brucei", "assay": "Antiparasitic activity against bloodstream form of Trypanosoma brucei brucei 449 after 48 hrs by ATPlite assay", "format": "functional", "conditions": "Trypanosoma brucei, 449, 48 h"}, "[3]": {"target": "Rhodesain (Trypanosoma brucei rhodesiense) (UniProt Q95PM0)", "sequence (Q95PM0 1-450)": "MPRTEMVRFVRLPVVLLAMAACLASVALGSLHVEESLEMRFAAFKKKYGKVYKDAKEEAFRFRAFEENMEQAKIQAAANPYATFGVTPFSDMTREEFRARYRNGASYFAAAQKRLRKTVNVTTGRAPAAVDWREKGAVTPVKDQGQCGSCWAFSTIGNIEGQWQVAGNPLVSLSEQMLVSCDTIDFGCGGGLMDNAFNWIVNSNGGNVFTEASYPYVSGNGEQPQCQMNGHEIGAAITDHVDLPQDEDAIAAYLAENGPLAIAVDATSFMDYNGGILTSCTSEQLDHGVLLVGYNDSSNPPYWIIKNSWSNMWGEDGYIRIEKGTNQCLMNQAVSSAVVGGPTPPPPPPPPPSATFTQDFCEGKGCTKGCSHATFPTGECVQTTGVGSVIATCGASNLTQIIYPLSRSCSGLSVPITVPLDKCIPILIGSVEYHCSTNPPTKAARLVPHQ", "assay": "Inhibition of recombinant Trypanosoma brucei rhodesiense rhodesain expressed in Pichia pastoris assessed as second order rate constant using Cbz-Phe-Arg-AMC as substrate after 30 mins by fluorescence assay", "how_it_was_run": "(§1)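 Recombinant rhodesain with fluorogenic substrate Cbz-Phe-Arg-AMC. Preliminary screen at a fixed inhibitor concentration of 50 µM. Equal volume of DMSO served as negative control and E-64 as irreversible positive control. Active compounds went on to continuous assays at seven concentrations, from minimally to fully inhibitory, giving kinac (min-1), Ki (nM) and k2nd = kinac/Ki (M-1 min-1).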"}, "[4]": {"system": "Plasmodium falciparum", "assay": "Antiparasitic activity against Plasmodium falciparum W2 after 48 hrs by YOYO-1 probe-based flow cytometry", "format": "functional", "conditions": "W2, 48 h"}, "[5]": {"target": "Rhodesain (Trypanosoma brucei rhodesiense, UniProt Q95PM0)", "sequence (Q95PM0 whole entry)": "as the sequence (Q95PM0 1-450) above", "assay": "Inhibition of recombinant Trypanosoma brucei rhodesiense rhodesain expressed in Pichia pastoris using Cbz-Phe-Arg-AMC as substrate after 30 min by fluorescence assay", "how_it_was_run": "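Recombinant rhodesain with fluorogenic Cbz-Phe-Arg-AMC substrate. Compounds were first screened at a fixed 50 µM, with DMSO as negative control and an irreversible clan CA cysteine-protease inhibitor as positive control. Continuous assays at seven inhibitor concentrations, from minimally to fully inhibitory, gave kinac (min-1) and Ki, with k2nd = kinac/Ki (M-1 min-1).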"}, "[6]": {"target": "T1, Procathepsin L (Homo sapiens, UniProt P07711)", "assay": "Inhibition of human cathepsin L assessed as first order rate constant using Cbz-Phe-Arg-AMC as substrate after 10 mins by fluorescence assay"}, "[7]": {"target": "T2, Falcipain 2 (Plasmodium falciparum, UniProt Q9N6S8)", "T2 sequence (Q9N6S8 whole entry)": "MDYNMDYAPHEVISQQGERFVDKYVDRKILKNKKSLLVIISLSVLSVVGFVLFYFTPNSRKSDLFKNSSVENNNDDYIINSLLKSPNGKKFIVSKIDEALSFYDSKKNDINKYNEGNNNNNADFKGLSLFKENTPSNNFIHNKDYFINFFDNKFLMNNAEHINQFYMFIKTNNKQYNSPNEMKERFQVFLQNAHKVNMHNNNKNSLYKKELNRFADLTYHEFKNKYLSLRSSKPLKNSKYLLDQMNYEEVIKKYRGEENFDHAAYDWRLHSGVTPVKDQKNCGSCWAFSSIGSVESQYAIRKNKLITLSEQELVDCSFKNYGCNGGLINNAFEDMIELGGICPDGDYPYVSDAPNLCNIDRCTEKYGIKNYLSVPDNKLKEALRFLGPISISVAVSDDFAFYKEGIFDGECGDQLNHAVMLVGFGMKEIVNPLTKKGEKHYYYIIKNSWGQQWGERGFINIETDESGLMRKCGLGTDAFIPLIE", "assay": "Inhibition of recombinant Plasmodium falciparum falcipain-2 expressed in Escherichia coli M15(pREP4) using Cbz-Phe-Arg-AMC as substrate by fluorescence assay"}, "[8]": {"target": "T1, Procathepsin L", "assay": "Inhibition of human cathepsin L using Cbz-Phe-Arg-AMC as substrate after 10 mins by fluorescence assay"}, "[9]": {"target": "T1, Procathepsin L", "assay": "Inhibition of human cathepsin L assessed as second order rate constant using Cbz-Phe-Arg-AMC as substrate after 10 mins by fluorescence assay"}, "[10]": {"target": "Rhodesain (Trypanosoma brucei rhodesiense) (UniProt Q95PM0)", "assay": "Inhibition of recombinant Trypanosoma brucei rhodesiense rhodesain expressed in Pichia pastoris assessed as first order rate constant using Cbz-Phe-Arg-AMC as substrate after 30 mins by fluorescence assay", "how_it_was_run": "as §1"}, "[11]": {"assay": "Selectivity index, ratio of CC50 for human HeLa cells to EC50 for Trypanosoma brucei brucei 449 for 48 hrs", "format": "toxicity, cell-based", "conditions": "read-out: Ratio CC50/EC50"}, "[12]": {"assay": "Cytotoxicity against human HeLa cells assessed as decrease in cell viability after 48 hrs by MTT assay", "format": "cell-based"}}}
{"smiles": "N=C(NCCCCCCNC(=N)NC(=N)Nc1ccc(Cl)cc1)NC(=N)Nc1ccc(Cl)cc1", "note": "[CHLORHEXIDINE]", "values": [{"measurement": "EC50", "setting": "[1]", "result": 670, "unit": "nM"}, {"measurement": "EC50", "setting": "[2]", "result": 530, "unit": "nM"}]}
{"smiles": "CC(C)C[C@H](NC(=O)OCc1ccc([N+](=O)[O-])cc1)C(=O)N[C@H](/C=C/S(=O)(=O)c1ccccc1)CCc1ccccc1", "values": [{"measurement": "K", "setting": "[3]", "result": 304, "unit": "×10³ /M/min"}, {"measurement": "EC50", "setting": "[4]", "result": 2310, "unit": "nM"}, {"measurement": "Ki", "setting": "[5]", "result": 14, "unit": "nM"}, {"measurement": "Kinact", "setting": "[6]", "result": 0.005, "unit": "min⁻¹"}, {"measurement": "IC50", "setting": "[7]", "result": 1320, "unit": "nM"}, {"measurement": "Ki", "setting": "[8]", "result": 250, "unit": "nM"}, {"measurement": "K", "setting": "[9]", "result": 22, "unit": "×10³ /M/min"}, {"measurement": "Kinact", "setting": "[10]", "result": 0.0043, "unit": "min⁻¹"}]}
{"smiles": "CC(=O)/C=C/[C@H](CCc1ccccc1)NC(=O)[C@H](CC(C)C)NC(=O)OCc1ccc([N+](=O)[O-])cc1", "values": [{"measurement": "selectivity ratio at 48 h", "setting": "[11]", "result": 3.3}, {"measurement": "EC50", "setting": "[1]", "result": 3230, "unit": "nM"}, {"measurement": "K", "setting": "[3]", "result": 2970, "unit": "×10³ /M/min"}, {"measurement": "EC50", "setting": "[4]", "result": 2740, "unit": "nM"}, {"measurement": "Ki", "setting": "[5]", "result": 0.9, "unit": "nM"}, {"measurement": "EC50", "setting": "[2]", "result": 2480, "unit": "nM"}, {"measurement": "Kinact", "setting": "[6]", "result": 0.0026, "unit": "min⁻¹"}, {"measurement": "CC50 at 48 h", "setting": "[12]", "result": 8200, "unit": "nM"}, {"measurement": "IC50", "setting": "[7]", "result": 110, "unit": "nM"}, {"measurement": "Ki", "setting": "[8]", "result": 3.5, "unit": "nM"}, {"measurement": "K", "setting": "[9]", "result": 739, "unit": "×10³ /M/min"}, {"measurement": "Kinact", "setting": "[10]", "result": 0.0027, "unit": "min⁻¹"}]}
{"smiles": "CC(C)C[C@H](NC(=O)[C@H]1O[C@@H]1C(=O)O)C(=O)NCCCCN=C(N)N", "note": "[E-64]", "values": [{"measurement": "K", "setting": "[3]", "result": 261, "unit": "×10³ /M/min"}, {"measurement": "Ki", "setting": "[5]", "result": 35, "unit": "nM"}, {"measurement": "Kinact", "setting": "[6]", "result": 0.0032, "unit": "min⁻¹"}, {"measurement": "IC50", "setting": "[7]", "result": 250, "unit": "nM"}, {"measurement": "Ki", "setting": "[8]", "result": 30, "unit": "nM"}, {"measurement": "K", "setting": "[9]", "result": 110, "unit": "×10³ /M/min"}, {"measurement": "Kinact", "setting": "[10]", "result": 0.009, "unit": "min⁻¹"}]}
{"smiles": "CCN(CC)CCCC(C)Nc1ccnc2cc(Cl)ccc12", "note": "(stereo not given) [CHLOROQUINE]", "values": [{"measurement": "EC50", "setting": "[4]", "result": 57, "unit": "nM"}]}
{"smiles": "CC(C)C[C@H](NC(=O)OCc1ccccc1)C(=O)N[C@H](/C=C/C#N)CCc1ccccc1", "values": [{"measurement": "K", "setting": "[3]", "result": 19, "unit": "×10³ /M/min"}, {"measurement": "EC50", "setting": "[4]", "result": "> 10000", "unit": "nM"}, {"measurement": "Ki", "setting": "[5]", "result": 53, "unit": "nM"}, {"measurement": "Kinact", "setting": "[6]", "result": 0.0012, "unit": "min⁻¹"}, {"measurement": "IC50", "setting": "[7]", "result": "> 50000", "unit": "nM"}, {"measurement": "Ki", "setting": "[8]", "result": 330, "unit": "nM"}, {"measurement": "K", "setting": "[9]", "result": 3.8, "unit": "×10³ /M/min"}, {"measurement": "Kinact", "setting": "[10]", "result": 0.001, "unit": "min⁻¹"}]}
{"smiles": "CC(=O)/C=C/[C@H](CCc1ccccc1)NC(=O)[C@H](CC(C)C)NC(=O)OCc1ccccc1", "values": [{"measurement": "selectivity ratio at 48 h", "setting": "[11]", "result": 3}, {"measurement": "EC50", "setting": "[1]", "result": 3850, "unit": "nM"}, {"measurement": "K", "setting": "[3]", "result": 3800, "unit": "×10³ /M/min"}, {"measurement": "EC50", "setting": "[4]", "result": 3160, "unit": "nM"}, {"measurement": "Ki", "setting": "[5]", "result": 0.5, "unit": "nM"}, {"measurement": "EC50", "setting": "[2]", "result": 3200, "unit": "nM"}, {"measurement": "Kinact", "setting": "[6]", "result": 0.0013, "unit": "min⁻¹"}, {"measurement": "CC50 at 48 h", "setting": "[12]", "result": 9580, "unit": "nM"}, {"measurement": "IC50", "setting": "[7]", "result": 250, "unit": "nM"}, {"measurement": "Ki", "setting": "[8]", "result": 110, "unit": "nM"}, {"measurement": "K", "setting": "[9]", "result": 13, "unit": "×10³ /M/min"}, {"measurement": "Kinact", "setting": "[10]", "result": 0.0016, "unit": "min⁻¹"}]}
{"smiles": "N#C/C=C/[C@H](CCc1ccccc1)NC(=O)[C@H](Cc1ccccc1)NC(=O)OCc1ccc([N+](=O)[O-])cc1", "values": [{"measurement": "K", "setting": "[3]", "result": 0.26, "unit": "×10³ /M/min"}, {"measurement": "EC50", "setting": "[4]", "result": "> 10000", "unit": "nM"}, {"measurement": "Ki", "setting": "[5]", "result": 1740, "unit": "nM"}, {"measurement": "IC50", "setting": "[7]", "result": "> 50000", "unit": "nM"}, {"measurement": "Kinact", "setting": "[10]", "result": 0.0004, "unit": "min⁻¹"}]}
{"smiles": "O=C(N[C@@H](Cc1ccccc1)C(=O)N[C@H](/C=C/S(=O)(=O)c1ccccc1)CCc1ccccc1)OCc1ccccc1", "values": [{"measurement": "EC50", "setting": "[1]", "result": 23700, "unit": "nM"}, {"measurement": "K", "setting": "[3]", "result": 663, "unit": "×10³ /M/min"}, {"measurement": "EC50", "setting": "[4]", "result": "> 10000", "unit": "nM"}, {"measurement": "Ki", "setting": "[5]", "result": 5, "unit": "nM"}, {"measurement": "EC50", "setting": "[2]", "result": 18500, "unit": "nM"}, {"measurement": "Kinact", "setting": "[6]", "result": 0.0014, "unit": "min⁻¹"}, {"measurement": "IC50", "setting": "[7]", "result": 7330, "unit": "nM"}, {"measurement": "Ki", "setting": "[8]", "result": 290, "unit": "nM"}, {"measurement": "K", "setting": "[9]", "result": 4.4, "unit": "×10³ /M/min"}, {"measurement": "Kinact", "setting": "[10]", "result": 0.0033, "unit": "min⁻¹"}]}
